Published values collected from several papers.
Lines come from different studies, so protocols differ.
Cacna1b: Voltage-dependent N-type calcium channel subunit alpha-1B (Cacna1b, Rattus norvegicus, UniProt Q02294)
SIRT6: NAD-dependent protein deacylase sirtuin-6 (SIRT6, Homo sapiens, UniProt Q8N6T7)

target	observed	action	technique	cells	tested at	inhibition [%]	Structure (SMILES)
Cacna1b	ligand displacement	–	radioligand	–	10 µM	2	CCN(Cc1ccccc1C(F)(F)F)C(=O)C1CCN(S(=O)(=O)c2ccc3[nH]ncc3c2)CC1
SIRT6	enzyme activity	inhibitor	fluorescence	–	100 µM	79.7	NC(=O)c1ccc(C(=O)NOCc2ccccc2Br)cc1
C-C chemokine receptor type 5 (CCR5, Homo sapiens, UniProt P51681)	calcium signal	antagonist	–	U87/CD4/CCR5	20 µM	76	C/C(=C\C(=O)OCCCCCCCCC(=O)O)C[C@@H]1OC[C@H](C[C@@H]2O[C@H]2[C@@H](C)[C@H](C)O)[C@@H](O)[C@H]1O
Cacna1b	cell-free assay	–	–	–	10 µM	5	O=C(c1ccc(F)cc1)N(Cc1ccccc1)C1CCCCC1
ALK tyrosine kinase receptor (ALK, Homo sapiens, UniProt Q9UM73, G1202R)	enzyme activity	inhibitor	–	–	0.1 µM	-1.5	CC/C(=N\NC(=O)NCc1cccc(O)c1)c1ccc(O)c(C)c1O
SIRT6	enzyme activity	inhibitor	fluorescence	–	100 µM	89.1	NC(=O)c1ccc(C(=O)NOCc2ccc(Oc3ccccc3)cc2)cc1
Poly [ADP-ribose] polymerase 2 (PARP2, Homo sapiens, UniProt Q9UGN5)	enzyme activity	inhibitor	–	–	10 µM	40	Ic1cccc2cnccc12
SIRT6	enzyme activity	inhibitor	fluorescence	–	100 µM	78.2	COc1ccc(CONC(=O)c2ccc(C(N)=O)cc2)cc1
Voltage-dependent L-type calcium channel subunit alpha-1C (Cacna1c, Rattus norvegicus, UniProt P22002)	ligand displacement	–	radioligand	–	10 µM	24	O=C(Nc1ccc(S(=O)(=O)N2CCC(Cl)CC2)cc1)c1ccc([N+](=O)[O-])o1
